GPR7 antag – human neuropeptides B/W receptor 1 antagonism; P48145; GPR7-expressing cells, fluorescence antagonist assay; inhibition, % at 4.4 µM; AID 1861; 290,000 tested, 1.1% active; in the data active = inhibition above about 16%, passing the limit was not always enough;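 note: cells stimulated with the agonist NPW; 0% = agonist with vehicle and 100% = vehicle without agonist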
TAAR1 ag – agonists of human TAAR1; Q96RJ0; CHO RD-HGA16 TAAR1, Fluo-8 calcium fluorescence; vehicle wells 0%, saturating PEA agonist 100%; activation, % at 3 µM; 360,000 tested, 0.99% active;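 active = activation above the mean activation of all test compounds in the run plus 3 SD, cut at about 38% in these data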
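System: CHO-derived RD-HGA16 cells with stable Gα16 and human TAAR1. Times: 17-24 h plating, Fluo-8 75 min 37 °C, 30 min RT. Measured by: calcium-sensitive Fluo-8 signal, excitation 470-495, emission 515-575 nm. Read-out basis: % activation relative to PEA EC100 response. Control set: DMSO and PEA EC100. Repeats: no replicates (n 1).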
CHO parental Ca – counter-screen for OX1R antagonists: effect in parental CHO cells. parental CHO-K1, ATP-induced calcium, Fluo-8 fluorescence. inhibition, % at 5.6 µM. 330,000 tested, 0.63% active. AID 463079;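 active = inhibition above that plate's mean sample inhibition plus 3 SD, cut at about 26% in these data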;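 note: 0% = ATP-challenged DMSO wells and 100% = DMSO wells without ATP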
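Material – parental CHO cells · Reagent – ATP stimulus · Compound – single nominal dose of 5.6 µM per compound · Detection – Fluo-8 fluorescence · Read-out basis – percent inhibition of calcium signal · Controls – ATP-challenged DMSO wells low, unchallenged DMSO wells high · Repeats – no replicates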
OX1R antag-1 – human HCRTR1 antagonism; O43613; CHO/OX1R cells, Fluo-8 calcium fluorescence, orexin A; inhibition, % at 5 µM; 330,000 tested, 0.43% active; AID 434989;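 active = inhibition above its plate's threshold, mean inhibition of all tested compounds on the plate plus 3 SD, cut at about 37% in these data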;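 note: 0% = orexin A challenge wells and 100% = SB-334867-A antagonist wells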
Target sequence (O43613 whole entry, looked up): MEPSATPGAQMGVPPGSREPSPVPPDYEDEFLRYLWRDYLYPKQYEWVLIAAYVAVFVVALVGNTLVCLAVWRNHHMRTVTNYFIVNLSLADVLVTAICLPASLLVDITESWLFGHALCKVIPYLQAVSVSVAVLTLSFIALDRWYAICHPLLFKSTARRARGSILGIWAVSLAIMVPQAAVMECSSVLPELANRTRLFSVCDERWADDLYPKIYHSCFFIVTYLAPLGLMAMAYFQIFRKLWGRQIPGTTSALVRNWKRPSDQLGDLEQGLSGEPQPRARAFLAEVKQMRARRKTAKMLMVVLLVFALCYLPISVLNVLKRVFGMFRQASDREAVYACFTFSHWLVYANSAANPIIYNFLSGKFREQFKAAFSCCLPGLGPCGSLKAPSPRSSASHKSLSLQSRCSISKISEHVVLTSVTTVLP
TAAR1 antag – human TAAR1 antagonism; Q96RJ0; CHO RD-HGA16 TAAR1, Fluo-8 calcium fluorescence, antagonist; inhibition, % at 3 µM; 360,000 tested, 1.5% active; AID 624466;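 active = inhibition above a per-plate cutoff, the mean inhibition of test compounds on that plate plus 3 SD, cut at about 49% in these data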;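 note: 0% = DMSO plus EC80 beta-PEA response and 100% = DMSO alone without agonist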
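Test system – hTAAR1-expressing CHO RD-HGA16 cells, Gα16-coupled · Also added – β-PEA at EC80 concentration, post-compound challenge · Compound – 3 µM, single point · Incubation – dye loading 75 min at 37 °C, then 30 min room temperature · Measured by – Fluo-8 intracellular calcium dye fluorescence, real-time kinetic reads · Benchmarks – vehicle and agonist controls · Replicates – singlicate, one well per test compound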
OX1R antag-2 – blocks the human orexin 1 receptor; OX1R-expressing cells, FRET antagonist read-out; inhibition, % at 6.6 µM; 330,000 tested, 1.8% active; AID 485270; in the data active = inhibition mostly above about 38%, no sharp cut-off; inactive = mostly below about 40%;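 note: 0% = agonist challenge alone and 100% = reference antagonist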
Numbers without * were called inactive; nt = no result shown. Most compounds without a hit are left out; they make up all but 4.6% or so of the library.

SMILES	GPR7 antag	TAAR1 ag	CHO parental Ca	OX1R antag-1	TAAR1 antag	OX1R antag-2
COc1ccc(C(=O)C(C)OC(=O)c2nc3nccc(C)n3n2)cc1 (centres undefined)	nt	1.2	-15.8	-16.7	1.7	-2.2
COc1ccc(OC)c(NC(=O)c2ccccc2NS(=O)(=O)c2cccc3cccnc23)c1	-16.2	1.8	-8.6	5.5	-5.4	63.9*
C=CCNC(=S)N/N=C(\C)c1ccccn1	0.2	8.9	29.3*	24.5	20.2	4.8
COc1ccc(OCCOC(=O)c2[nH]c(C)c(C(C)=O)c2C)cc1	3.6	6.1	44.7*	-1.6	7.7	38.0
COc1cccc(-c2cc(C(=O)Nc3ccc(N(C)C(C)=O)cc3)c3cc(Br)ccc3n2)c1	nt	7.8	-11.6	-16.0	60.1*	12.7
Cc1ccc([C@@H]2CC=C(C(=O)O)[C@H](c3ccc(F)cc3)N2S(=O)(=O)c2ccc(C)cc2)cc1	nt	0.4	-15.7	0.6	11.2	69.5*
COC(=O)[C@]12C[C@H](CC(=O)NCC3CCCCC3)C(=O)N(CCc3ccc(OC)c(OC)c3)C1=C[C@H](C(C)(C)C)O[C@@H]2C	nt	-1.9	nt	nt	-4.5	nt
CC(=O)c1cccc(NC(=O)CCS(=O)(=O)c2cccc3nonc23)c1	-4.7	5.6	-2.6	-10.9	0.3	57.8*
CC(C)n1ncc2c(C(=O)Nc3ccccc3SCC(N)=O)cc(C3CC3)nc21	nt	13.1	nt	nt	48.8*	nt
Cc1ncc(C(O)c2ccccc2)n1Cc1ccccc1 (centres undefined)	nt	2.2	nt	nt	-31.9	nt
CC1CCN(c2ccc3c(c2)S(=O)(=O)c2cccc(C(=O)NCc4ccc(F)cc4)c2C3=O)CC1	nt	21.9	-14.4	-3.6	38.2	-0.2
CCc1nnc(N/N=C/c2ccccc2F)n1N	-7.9	9.5	5.8	6.3	14.2	73.5*
O=c1[nH]c(CSc2ncnc3sccc23)nc2ccccc12	-7.6	-0.6	-18.2	-23.0	4.9	12.8
Cc1nc2c(OCc3ccc(F)c(F)c3)cccn2c1N(C)C(=O)CCC1CCCC1	nt	1.7	nt	nt	33.8	nt
COc1ccc(CN2C(=O)C(C)Nc3ncnc(N4CCN(c5ccccn5)CC4)c32)cc1 (centres undefined)	nt	16.8	-13.8	-21.6	17.2	3.1
CCc1noc(C)c1C(=O)N1CCN(c2cccc(Cl)c2)CC1	nt	2.1	nt	nt	-19.2	nt
CN(C)c1ccc(/C=C(\NC(=O)c2ccccc2)C(=O)NCCCn2ccnc2)cc1	-11.0	-0.7	-5.0	-1.0	18.9	40.2*
COC(=O)C1=C(C)N(Cc2ccc(C(F)(F)F)cc2)C(=NCc2ccccc2C(F)(F)F)NC1c1ccc(Cl)cc1 (centres undefined)	nt	2.6	nt	nt	6.8	nt
C=CCN(CC=C)S(=O)(=O)c1ccc(NC(=O)COc2ccccc2OC)cc1	7.5	7.6	37.7*	6.0	36.0	20.0
Nc1nonc1-n1nnc(C(=O)N/N=C/c2cccc(F)c2)c1-c1ccc2c(c1)OCO2	-17.0	44.1*	6.1	0.9	44.6	19.8
COc1ccccc1Nc1c([N+](=O)[O-])cncc1[N+](=O)[O-]	6.6	-0.5	-2.8	1.7	13.0	56.8
CC(CCCC(C)(C)O)NC(=O)c1cc(COc2ccc3ncccc3c2)on1 (centres undefined)	-15.8	9.0	24.5*	-11.5	17.3	14.1
C(=NN=C1c2ccccc2-c2ccccc21)c1ccc2c(c1)OCO2	nt	-1.3	nt	nt	-11.7	nt
COc1ccc(CCNC(=O)c2ccc([N+](=O)[O-])cc2Cl)cc1OC	nt	5.3	-12.4	4.3	-34.4	71.3*
Clc1nc(NC2CCCCC2)c2cn[nH]c2n1	nt	5.6	nt	nt	-22.5	nt
SMILES	GPR7 antag	TAAR1 ag	CHO parental Ca	OX1R antag-1	TAAR1 antag	OX1R antag-2
O=C(Nc1ccc2nc3n(c(=O)c2c1)CCCC3)c1cc([N+](=O)[O-])ccc1F	12.8	nt	8.3	-4.4	nt	52.4*
O=C(COC(=O)c1ccc[n+]([O-])c1)Nc1ccc([N+](=O)[O-])cc1C(F)(F)F	nt	8.2	-3.6	-11.7	13.1	33.0*
COc1ccc(-c2nc3ccc(Cl)cn3c2NC2CCCCC2)cc1SC1CCCCC1	nt	3.1	-32.2	-29.1	-24.5	4.5
CC(C)Cn1c(N)c(C(=O)COC(=O)c2ccccc2F)c(=O)n(C)c1=O	16.8*	22.1	-5.9	-23.2	10.5	14.6
Cc1ccc(S(=O)(=O)CC(N)=O)cc1	-3.2	7.9	69.6*	-7.2	-7.4	25.8
CCOc1ccccc1C(=O)Nc1cccc2cccnc12	-7.0	4.4	-18.5	9.9	-20.0	44.5*
CCn1nc(C)cc1C(=O)N1CCc2c([nH]c3ccccc23)C1c1cc(F)ccc1F (centres undefined)	19.3*	4.2	-21.6	-21.4	28.9	17.1
COC(=O)c1ccc(NC(=O)c2ccc3nsnc3c2)cc1	-9.4	22.0	-3.5	-17.6	-8.0	12.4
Nc1nc(N)nc(Cc2ccccc2O)n1	nt	3.2	0.5	0.2	9.1	1.7
Cc1ccc(C(=O)NCC(=O)NCC(=O)OCc2ccc(Oc3ccc([N+](=O)[O-])cc3)cc2)cc1	1.7	4.8	45.8*	59.3*	38.9	49.2
CCOC(=O)C1=C(C(=O)OCC)C2N(Cc3ccc(C(F)(F)F)cc3)c3ccccc3[C@@]23C[C@@H](C(=O)OC)N(S(=O)(=O)c2ccc(OC)cc2)C3=N1 (some centres undefined)	nt	1.1	nt	nt	-20.1	nt
CN(C)C(=O)CN1c2cccc3cccc(c23)S1(=O)=O	1.8	4.9	-12.7	-22.4	-20.7	5.8
CC(C)(C)c1ccc(/C=N/NC(=O)c2ccccn2)cc1	-13.3	2.4	0.5	-11.3	-2.4	1.6
CCN(CC)S(=O)(=O)c1cc(NC(=O)CNc2cccc(S(=O)(=O)N3CCCC3)c2)ccc1C	nt	nt	45.4*	30.0	nt	33.8
Cc1cc(C)c2sc(N(CCCN(C)C)C(=O)c3ccc(S(=O)(=O)N(C)C4CCCCC4)cc3)nc2c1	nt	40.6*	-5.7	-26.0	19.4	20.2
Cc1cc(S(=O)(=O)NCc2ccncc2)c(C)cc1Br	13.5	1.9	46.1*	12.0	3.2	26.2
CCOC(=O)CCCCCN1C(=O)c2cccc3cccc(c23)C1=O	10.1	8.0	-11.7	-29.2	3.8	17.2
O=C1c2[nH]nc(-c3ccccc3)c2C(c2cccc(C(F)(F)F)c2)N1c1ccccc1 (centres undefined)	nt	-0.4	nt	nt	-60.5	nt
Brc1ccc(CN2CCN(Cc3c[nH]c4ccccc34)CC2)cc1	20.9	37.8*	-5.5	4.8	10.2	-6.8

Assay outcomes deposited in PubChem BioAssay by The Scripps Research Institute Molecular Screening Center.
